Laboratory results taken from ChEMBL document CHEMBL2429834, “Potent histone deacetylase inhibitors derived from 4-(aminomethyl)-N-hydroxybenzamide with high selectivity for the HDAC6 isoform” (J Med Chem, 2013).
≈ marks a conversion by molar mass, not a printed value.

Experiments:
[1] = Selectivity ratio of IC50 for HDAC1/2 in human HeLa cell nuclear extract to IC50 for N-terminal GST-tagged recombinant HDAC6 (unknown origin); type: cell-based
Summary of the method: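 HDAC6 leg: 1 nM GST-HDAC6 with 8 μM Ac-Arg-Gly-Lys(Ac)-AMC. Nuclear-extract leg: 30 μg/mL HeLa nuclear extract (mainly HDAC1/2) with 20 μM of the same substrate in 50 mM Tris-Cl, 137 mM NaCl, 2.7 mM KCl, 1 mM MgCl2, pH 8.0.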

[2] = molecular target: T1, Protein deacetylase HDAC6 (Homo sapiens, UniProt Q9UBN7); assay: Inhibition of N-terminal GST-tagged recombinant HDAC6 (unknown origin) assessed as deacetylation of Ac-Arg-Gly-Lys (Ac) after 1 hr by fluorescence plate reader analysis in presence of trypsin
T1 sequence (Q9UBN7 whole entry): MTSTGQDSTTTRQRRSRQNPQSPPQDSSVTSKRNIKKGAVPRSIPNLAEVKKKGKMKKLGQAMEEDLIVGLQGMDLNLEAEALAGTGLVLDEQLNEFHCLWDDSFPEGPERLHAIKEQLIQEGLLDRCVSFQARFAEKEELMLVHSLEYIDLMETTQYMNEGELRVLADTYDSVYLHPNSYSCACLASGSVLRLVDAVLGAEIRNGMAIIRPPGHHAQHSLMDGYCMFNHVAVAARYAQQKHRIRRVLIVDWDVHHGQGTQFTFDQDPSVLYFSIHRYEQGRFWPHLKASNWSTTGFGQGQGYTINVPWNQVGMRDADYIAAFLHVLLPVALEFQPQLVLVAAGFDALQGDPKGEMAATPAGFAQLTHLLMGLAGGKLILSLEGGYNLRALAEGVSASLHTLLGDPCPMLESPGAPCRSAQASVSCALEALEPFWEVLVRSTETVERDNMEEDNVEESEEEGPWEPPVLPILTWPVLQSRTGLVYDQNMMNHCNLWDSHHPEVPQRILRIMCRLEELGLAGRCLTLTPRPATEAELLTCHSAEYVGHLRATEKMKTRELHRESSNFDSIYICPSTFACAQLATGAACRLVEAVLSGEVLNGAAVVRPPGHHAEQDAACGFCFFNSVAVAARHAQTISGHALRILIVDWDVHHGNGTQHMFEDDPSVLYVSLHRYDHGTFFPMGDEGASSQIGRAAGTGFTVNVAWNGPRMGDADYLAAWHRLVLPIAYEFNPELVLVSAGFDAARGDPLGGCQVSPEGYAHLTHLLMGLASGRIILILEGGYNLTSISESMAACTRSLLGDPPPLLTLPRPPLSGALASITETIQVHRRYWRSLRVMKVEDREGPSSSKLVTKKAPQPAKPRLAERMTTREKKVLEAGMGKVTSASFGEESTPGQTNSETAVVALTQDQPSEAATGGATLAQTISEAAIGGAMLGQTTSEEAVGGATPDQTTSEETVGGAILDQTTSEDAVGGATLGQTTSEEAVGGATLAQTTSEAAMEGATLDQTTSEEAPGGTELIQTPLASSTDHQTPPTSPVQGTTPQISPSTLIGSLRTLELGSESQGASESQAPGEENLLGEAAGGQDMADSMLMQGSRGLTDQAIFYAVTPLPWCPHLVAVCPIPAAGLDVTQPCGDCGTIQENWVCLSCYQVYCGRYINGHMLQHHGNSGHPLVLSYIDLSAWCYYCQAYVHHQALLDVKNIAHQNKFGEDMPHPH

[3] = species: Homo sapiens; assay: Selectivity ratio of IC50 for full length C-terminal His6x-tagged recombinant human HDAC8 to IC50 for N-terminal GST-tagged recombinant HDAC6 (unknown origin)
[4] = Kinetic solubility of the compound in potassium phosphate buffer at pH 6.8 by turbidometric analysis; type: physicochemical; conditions: read-out: Kinetic_solubility
[5] = molecular target: T1, Protein deacetylase HDAC6; assay: Inhibition of HDAC6 in human HeLa cells using acetyl tubulin as substrate assessed as Ac-tubulin accumulation in cytosol after 6 hrs by immunofluorescence assay
[6] = molecular target: T2, Protein deacetylase HDAC6 (Homo sapiens) (UniProt Q9UBN7); assay: Inhibition of HDAC6 in human HeLa cells using acetyl tubulin as substrate assessed as Ac-Lys accumulation in nuclear histones at 20 uM after 24 hrs by immunofluorescence assay relative to control
T2 sequence (whole entry): T1 sequence (Q9UBN7 whole entry)

Row | SMILES | Ratio IC50 [1] | IC50 [2] | Ratio IC50 [3] | solubility kinetic [4] | IC50 [5] | inhibition [6]
1 | CC(C)(C)C(=O)N1CCc2sc(C(=O)NO)cc2C1 | 64 | 47 nM | 40 | > 200 µM | 177 nM | < 20%
2 | Cn1cccc1C(=O)NCc1ncc(C(=O)NO)s1 | 123 | 52 nM | 40 | > 200 µM |  | 
3 | CC(C)(C)C(=O)N1CCCc2cc(C(=O)NO)ccc2C1 | > 200 | 490 nM | 40 | > 200 µM | 3680 nM | < 20%
4 | O=C(NO)c1ccc2c(c1)CCCN(C(=O)c1ccc(-c3ccccc3)cc1)C2 | 60 | 120 nM | 40 | > 200 µM | 3090 nM | < 20%
5 | CC(C)(C)C(=O)NCc1ccc(C(=O)NO)cc1 | 200 | 79 nM | 40 | > 200 µM |  | 
6 | O=C(NO)c1ccc(CNC(=O)C2CCCCC2)cc1 | 84 | 76 nM | 40 | > 200 µM |  | 
7 | O=C(NO)c1ccc2c(c1)CCCN(C(=O)C1CCCCCC1)C2 | > 200 | 340 nM | 40 | > 200 µM | 2900 nM | < 20%
8 | Cn1cccc1C(=O)N1CCc2ccc(C(=O)NO)cc2CC1 | 480 | 130 nM | 40 | > 200 µM | 1510 nM | < 20%
9 | Cn1cccc1C(=O)NCc1ccc(C(=O)NO)s1 | 202 | 19 nM | 40 | > 200 µM |  | 
10 | O=C(NO)c1ccc2c(c1)CCN(C(=O)C1CCCCCC1)C2 | 650 | 54 nM |  | > 200 µM | 340 nM | < 20%
11 | Cn1cccc1C(=O)NCc1cnc(C(=O)NO)s1 | 8 | 12000 nM |  | > 200 µM |  | 
12 | Cn1cccc1C(=O)N1CCc2cc(C(=O)NO)sc2C1 | 14 | 28 nM |  | > 200 µM | 5 nM | < 20%
13 | O=C(NO)c1ccc2c(c1)CCN(C(=O)C1CCCCC1)C2 | 730 | 50 nM |  | > 200 µM | 540 nM | < 20%
14 | O=C(NO)c1cc2c(s1)CN(C(=O)C1CCCCC1)CC2 | 50 | 20 nM |  | > 200 µM | 50 nM | < 20%
15 | O=C(NO)c1ccc2c(c1)CCN(C(=O)C1CCCCCC1)CC2 | 340 | 120 nM | 40 | > 200 µM | 2000 nM | < 20%
16 | CC(C)(C)C(=O)N1CCc2cc(C(=O)NO)sc2C1 | 71 | 35 nM | 40 | > 200 µM | 158 nM | < 20%
17 | O=C(NO)c1ccc2c(c1)CCN(C(=O)c1ccc(-c3ccccc3)cc1)CC2 | 340 | 59 nM | 40 | > 200 µM | 2600 nM | < 20%
18 | O=C(NO)c1cc2c(s1)CCN(C(=O)C1CCCCC1)C2 | 47 | 36 nM | 40 | > 200 µM | 162 nM | < 20%
19 | O=C(NO)c1ccc2c(c1)CCN(S(=O)(=O)c1ccc(C(F)(F)F)cc1)C2 | 610 | 60 nM |  | 25 µM (≈ 10 µg/mL) | 1300 nM | < 20%
20 | CC(C)(C)C(=O)N1CCc2ccc(C(=O)NO)cc2CC1 | 340 | 120 nM | 40 | > 200 µM | 580 nM | < 20%
21 | Cn1cccc1C(=O)N1CCc2sc(C(=O)NO)cc2C1 | 30 | 24 nM |  | > 200 µM | 18 nM | < 20%
